Experiment [1] deals with DuPro. Put plainly: Macrocycle level in DuPro cells in 3 days after treatment with 0.5 uM concentration of the compound; Macrocycle level measured in per 10 lakh cells. It is filed as functional, Homo sapiens. Summed up:
(§1)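 Log-phase DuPro cells grown in RPMI 1640 with 10% fetal calf serum were exposed to macrocycle at 0.5–4 μM for 3 or 5 days, harvested with trypsin/EDTA and counted. About 1×10^6 cells were washed in cold PBS, extracted in 2% perchloric acid and sonicated. Supernatant was dansylated (modified for ring NH) and analysed by C-18 HPLC with fluorescence detection. Untreated controls were run per experiment.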

The test system of experiment [2] is DuPro. Description: Macrocycle level in DuPro cells in 3 days after treatment with 2 uM concentration of the compound; Macrocycle level measured in per 10 lakh cells. In kind it is functional, Homo sapiens. Summed up: as §1
Experiment [3] has as its system DuPro. Description: Macrocycle level in DuPro cells in 5 days after treatment with 0.5 uM concentration of the compound; Macrocycle level measured in per 10 lakh cells. In kind it is functional, Homo sapiens. The essentials:
as §1

Experiment [4] deals with DuPro. Put plainly: Macrocycle level in DuPro cells in 5 days after treatment with 2 uM concentration of the compound; Macrocycle level measured in per 10 lakh cells. In kind it is functional, Homo sapiens. Summed up:
as §1

Experiment [5] deals with DuPro. Description: Spermine level in DuPro cells in 3 days after treatment with 0.5 uM concentration of the compound; Sm level measured in per 10 lakh cells. It is filed as functional, Homo sapiens. Summed up: as §1
Experiment [6] deals with DuPro. Description: Spermidine level in DuPro cells in 5 days after treatment with 0.5 uM concentration of the compound; Spd level measured in per 10 lakh cells. In kind it is functional, Homo sapiens. Summed up:
as §1

In experiment [7] the test system is PC-3. Description: Inhibitory effect against growth of PC-3 human prostate cancer cell line. As to conditions: read-out: ID50 (the source's name). It is filed as functional. Summed up:
(§2)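 MTT growth assay. Trypsinized cells, 500 per well, seeded and incubated overnight at 37 °C in humidified 95% air/5% CO2. Serial macrocycle dilutions added, each concentration in quadruplicate, buffer controls in the outer columns, 6 days (144 h) of exposure. MTT 5 mg/mL added for 4 h, then overnight lysis in SDS/DMF/acetic acid buffer pH 4.8. Absorbance at 570 nm; ID50 derived.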

Experiment [8] has as its system DuPro. Description: Macrocycle level in DuPro cells in 3 days after treatment with 1 uM concentration of the compound; Macrocycle level measured in per 10 lakh cells. It is filed as functional, Homo sapiens. Summed up: as §1
The subject of experiment [9] is DuPro. Description: Macrocycle level in DuPro cells in 5 days after treatment with 1 uM concentration of the compound; Macrocycle level measured in per 10 lakh cells. In kind it is functional, Homo sapiens. Summed up:
as §1

Experiment [10] concerns DuPro. Description: Spermine level in DuPro cells in3 days after treatment with 1 uM concentration of the compound; Sm level measured in per 10 lakh cells. It is filed as functional, Homo sapiens. Summed up:
as §1

The test system of experiment [11] is DuPro. Put plainly: Macrocycle level in DuPro cells at 3 days after treatment with 2 uM concentration of the compound; Macrocycle level measured in per 10 lakh cells. It is filed as functional, Homo sapiens. The essentials:
as §1

Experiment [12] deals with DuPro. Put plainly: Macrocycle level in DuPro cells at 5 days after treatment with 1 uM concentration of the compound; Macrocycle level measured in per 10 lakh cells. In kind it is functional, Homo sapiens. The essentials: as §1
Experiment [13] relates to DuPro. Description: Macrocycle level in DuPro cells at 5 days after treatment with 2 uM concentration of the compound; Macrocycle level measured in per 10 lakh cells. In kind it is functional, Homo sapiens. The essentials: as §1
For experiment [14], the system named is DuPro. Description: Putrescine level in DuPro cells at 3 days after treatment with 2 uM concentration of the compound; Put level measured in per 10 lakh cells. In kind it is functional, Homo sapiens. Summed up:
as §1

Experiment [15] relates to DuPro. Description: Putrescine level in DuPro cells at 5 days after treatment with 2 uM concentration of the compound; Put level measured in per 10 lakh cells. It is filed as functional, Homo sapiens. Summed up: as §1
For experiment [16], the system named is DuPro. Put plainly: Spermine level in DuPro cells at 3 days after treatment with 2 uM concentration of the compound; Sm level measured in per 10 lakh cells. In kind it is functional, Homo sapiens. Summed up:
as §1

The subject of experiment [17] is DuPro. Description: Spermine level in DuPro cells in 5 days after treatment with 1 uM concentration of the compound; Sm level measured in per 10 lakh cells. In kind it is functional, Homo sapiens. Summed up:
as §1

In experiment [18] the test system is DuPro. Put plainly: Macrocycle level in DuPro cells at 3 days after treatment with 1 uM concentration of the compound; Macrocycle level measured in per 10 lakh cells. It is filed as functional, Homo sapiens. The essentials: as §1
The test system of experiment [19] is DuPro. Put plainly: Spermidine level in DuPro cells in 3 days after treatment with 1 uM concentration of the compound; Spd level measured in per 10 lakh cells. In kind it is functional, Homo sapiens. The essentials: as §1
For experiment [20], the system named is DuPro. Put plainly: Spermidine level in DuPro cells in 5 days after treatment with 1 uM concentration of the compound; Spd level measured in per 10 lakh cells. It is filed as functional, Homo sapiens. The essentials: as §1
In experiment [21] the test system is DuPro. Put plainly: Spermidine level in DuPro cells at 3 days after treatment with 2 uM concentration of the compound; Spd level measured in per 10 lakh cells. It is filed as functional, Homo sapiens. The essentials:
as §1

For experiment [22], the system named is DuPro. Description: Spermidine level in DuPro cells at 5 days after treatment with 2 uM concentration of the compound; Spd level measured in per 10 lakh cells. In kind it is functional, Homo sapiens. The essentials: as §1
The subject of experiment [23] is DuPro. Put plainly: Putrescine level in DuPro cells in 3 days after treatment with 1 uM concentration of the compound; Put level measured in per 10 lakh cells. It is filed as functional, Homo sapiens. The essentials: as §1
In experiment [24] the test system is DuPro. Put plainly: Spermine level in DuPro cells at 5 days after treatment with 2 uM concentration of the compound; Sm level measured in per 10 lakh cells. In kind it is functional, Homo sapiens. The essentials: as §1
The test system of experiment [25] is DuPro. Put plainly: Macrocycle level in DuPro cells in 3 days after treatment with 4 uM concentration of the compound; Macrocycle level measured in per 10 lakh cells. In kind it is functional, Homo sapiens. The essentials: as §1
Experiment [26] deals with DuPro. Description: Macrocycle level in DuPro cells in 5 days after treatment with 4 uM concentration of the compound; Macrocycle level measured in per 10 lakh cells. In kind it is functional, Homo sapiens. Summed up: as §1
The test system of experiment [27] is DuPro. Description: Inhibitory effect against growth of DuPro human prostate cancer cell line. In kind it is functional. As to conditions: read-out: ID50 (the source's name). The essentials:
as §2

As to `CCCCCCCCCCCCCC1CC(=O)NCCCNCCCNCCCN1.Cl.Cl.Cl` (stereo unspecified), the Polyamine level was 47.57 nM in experiment [1]; 49.07 nM in experiment [2]; 35.91 nM in experiment [3]; 42.34 nM in experiment [4]; 3 pM in experiment [5].

As for `CCCCCCCCCCCCCC1CC(=O)NCCCNCCCCCNCCCN1.Cl.Cl.Cl` (stereo unspecified), the Polyamine level in experiment [1] is 26.96 nM; in [2] it was 17.2 nM; in experiment [3], 26.84 nM; in [4] it was 10.24 nM; in experiment [6] it was 5 pM. The IC50 in [7] was found to be 1140 nM.

Take `CCCCCCCCCCCCCC1CC(=O)NCCCNCCCCNCCCN1.Cl.Cl.Cl` (stereo unspecified): the Polyamine level worked out at 2.79 nM in experiment [8], 25.07 nM in [2], 17.2 nM in [9] and 21.47 nM in experiment [4].

Consider `CCCCCCCCCCCCCC1CC(=O)NCCCNCCCNCCCNCCCN1.Cl.Cl.Cl.Cl` (stereo unspecified), for which the Polyamine level is 0.088 nM in experiment [10]; 5.99 nM in [11]; 46.77 nM in experiment [12]; 49.31 nM in experiment [13]; 0.02 nM in [14]; 0.011 nM in [15]. For the same compound, the Polyamine level was determined as 0.094 nM in experiment [16]; 0.043 nM in experiment [17]; 10.09 nM in experiment [18]; 0.029 nM in experiment [19]; 0.014 nM in experiment [20]; 0.027 nM in [21]. Further, the Polyamine level was 0.018 nM in [22], 4 pM in [23] and 0.053 nM in experiment [24].

As to `CCCCCCCCCCCCCC1CC(=O)NCCCNCCCCN1.Cl.Cl` (stereo unspecified), the Polyamine level in experiment [8] was 17 nM; in experiment [25] it was 22.1 nM; in [9] it was 24 nM; in experiment [26] it was 32 nM. Further, the figures for the IC50 in experiment [27] and in [7] were 1800 nM and 1700 nM, respectively.

These data come from ChEMBL document CHEMBL1148407, “Macrocyclic polyamines deplete cellular ATP levels and inhibit cell growth in human prostate cancer cells” (2004).
